ChEMBL document CHEMBL1122269, “Synthesis and biological evaluation of neutral derivatives of 5-fluoro-2'-deoxyuridine 5'-phosphate” (1983)

Legend:
[1] = test system: P388; assay: Median survival time (MST) of murine leukemia P388 (1*10e 6 cells) sensitive to 5-FU in mice at dose of 500 mg/kg(ip); format: functional, Mus musculus
In short: (§1)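 Male BDF₁ mice, six per group, average weight 23 g, were inoculated ip with 1×10^6 P-388 cells on day 0. Compound in 0.9% saline was given ip daily for 5 days from 24 h post-implant. Mice were followed for 60 days or until death, and median survival time was recorded. Saline-treated controls numbered 20 mice.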

[2] = test system: P388; assay: Median survival time (MST) of murine leukemia P388 (1*10e 6 cells) resistant to 5-FU in mice at dose of 180 mg/kg(ip); format: functional, Mus musculus; in short: as §1
[3] = test system: P388; assay: Median survival time (MST) of murine leukemia P388 (1*10e 6 cells) resistant to 5-FU in mice at dose of 500 mg/kg(ip); format: functional, Mus musculus; in short: as §1
[4] = test system: P388; assay: Average percentage weight change on day 6 in murine leukemia P388 resistant to 5-FU at dose 180 mg/kg; format: functional, Mus musculus
In short: (§2)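 Male BDF₁ mice, six per group, average weight 23 g, were inoculated ip on day 0 with 1×10^6 P-388 leukemia cells, either 5-FU-sensitive or 5-FU-resistant. Compound in 0.9% saline was given ip once daily for 5 consecutive days, starting 24 h after tumor transplantation. Saline-treated animals served as controls.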

[5] = test system: P388; assay: Average percentage weight change on day 6 in murine leukemia P388 sensitive to 5-FU at dose 180 mg/kg; format: functional, Mus musculus; in short: as §2
[6] = test system: P388; assay: Median survival time (MST) of murine leukemia P388 (1*10e 6 cells) resistant to 5-FU in mice at dose of 300 mg/kg(ip); format: functional, Mus musculus; in short: as §1
[7] = test system: P388; assay: Percentage increase in life span of murine leukemia P388 resistant to 5-FU at dose 500 mg/kg; format: functional; settings: Mus musculus
In short: (§3)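 P-388 model in male BDF₁ mice, six per group, average weight 23 g: 1×10^6 cells ip on day 0, then compound in 0.9% saline ip daily ×5 from 24 h. Mice were observed up to 60 days. % ILS = (T/C − 1) × 100, using median survival of treated mice versus saline-treated controls.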

[8] = test system: P388; assay: Percentage increase in life span of murine leukemia P388 sensitive to 5-FU, at dose 300 mg/kg; format: functional; settings: Mus musculus; in short: as §3
[9] = test system: P388; assay: Median survival time (MST) of murine leukemia P388 (1*10e 6 cells) sensitive to 5-FU in mice at dose of 300 mg/kg(ip); format: functional, Mus musculus; in short: as §1
[10] = test system: P388; assay: Average percentage weight change on day 6 in murine leukemia P388 resistant to 5-FU at dose 500 mg/kg; format: functional, Mus musculus; in short: as §2
[11] = test system: P388; assay: Percentage increase in life span of murine leukemia P388 resistant to 5-FU, at a dose 300 mg/kg; format: functional; settings: Mus musculus; in short: as §3
[12] = test system: P388; assay: Median survival time (MST) of murine leukemia P388 (1*10e 6 cells) sensitive to 5-FU in mice at dose of 108 mg/kg(ip); format: functional, Mus musculus; in short: as §1
[13] = test system: P388; assay: Average percentage weight change on day 6 in murine leukemia P388 sensitive to 5-FU at dose 108 mg/kg; format: functional, Mus musculus; in short: as §2
[14] = test system: P388; assay: Percentage increase in life span of murine leukemia P388 sensitive to 5-FU, at dose 108 mg/kg; format: functional; settings: Mus musculus; in short: as §3
[15] = test system: P388; assay: Average percentage weight change on day 6 in murine leukemia P388 resistant to 5-FU at dose 108 mg/kg; format: functional, Mus musculus; in short: as §2
[16] = test system: P388; assay: Average percentage weight change on day 6 in murine leukemia P388 sensitive to 5-FU at dose 300 mg/kg; format: functional, Mus musculus; in short: as §2
[17] = test system: P388; assay: Median survival time (MST) of murine leukemia P388 (1*10e 6 cells) sensitive to 5-FU in mice at dose of 180 mg/kg(ip); format: functional, Mus musculus; in short: as §1
[18] = test system: P388; assay: Median survival time (MST) of murine leukemia P388 (1*10e 6 cells) resistant to 5-FU in mice at dose of 108 mg/kg(ip); format: functional, Mus musculus; in short: as §1
[19] = test system: P388; assay: Percentage increase in life span of murine leukemia P388 sensitive to 5-FU, at dose 180 mg/kg; format: functional; settings: Mus musculus; in short: as §3
[20] = test system: P388; assay: Percentage increase in life span of murine leukemia P388 resistant to 5-FU at dose 180 mg/kg; format: functional; settings: Mus musculus; in short: as §3
[21] = test system: P388; assay: Average percentage weight change on day 6 in murine leukemia P388 resistant to 5-FU at dose 300 mg/Kg; format: functional, Mus musculus; in short: as §2
[22] = test system: P388; assay: Average percentage weight change on day 6 in murine leukemia P388 sensitive to 5-FU at dose 500 mg/kg; format: functional, Mus musculus; in short: as §2
[23] = test system: P388; assay: Percentage increase in life span of murine leukemia P388 resistant to 5-FU at dose 108 mg/kg; format: functional; settings: Mus musculus; in short: as §3
[24] = test system: P388; assay: Percentage increase in life span of murine leukemia P388 sensitive to 5-FU at dose 500 mg/kg; format: functional; settings: Mus musculus; in short: as §3

With O=c1[nH]c(=O)n([C@H]2C[C@H](O)[C@@H](COP3(=O)OCCCO3)O2)cc1F the MST [1] was 12 days, the MST [2] was 10 days and the MST [3] was 10 days. It also gave a Weight change [4] of 4.1%, a Weight change [5] of 0% and an MST [6] of 10 days. It also gave an ILS at 500 mg/kg [7] of 0%, an ILS at 300 mg/kg [8] of 22% and an MST [9] of 11 days. The Weight change [10] was 0.6%, the ILS at 300 mg/kg [11] was 0% and the MST [12] was 10 days. For the same molecule, the Weight change [13] was 1.7%, the ILS at 108 mg/kg [14] was 11% and the Weight change [15] was 6.3%. The Weight change [16] was -8.8%, the MST [17] was 10 days and the MST [18] was 10 days. The ILS at 180 mg/kg [19] was 11%, the ILS at 180 mg/kg [20] was 0% and the Weight change [21] was 1.2%. For the same molecule, the Weight change [22] was -12.4%, the ILS at 108 mg/kg [23] was 0% and the ILS at 500 mg/kg [24] was 33%.
